The test system of one assay is Micrococcus luteus. Nature of the assay: Antibacterial activity against Micrococcus luteus ATCC 9341 at 625 ug/mL after 24 hrs by conventional well agar method. Type of assay: functional, organism-based.
The next assay relates to Candida albicans. Briefly: Antifungal activity against Candida albicans ATCC 10231 at 625 ug/mL after 24 hrs by conventional well agar method. The assay is classed as functional, organism-based.
A further assay relates to Bacteroides fragilis. Briefly: Antibacterial activity against Bacteroides fragilis ATCC 25285 at 625 ug/mL after 24 hrs by conventional well agar method. Type of assay: functional, organism-based.
For another assay, the system named is Escherichia coli. Briefly: Antibacterial activity against Escherichia coli ATCC 10536 at 625 ug/mL after 24 hrs by conventional well agar method. The assay is classed as functional, organism-based.
The subject of a further assay is Helicobacter pylori. Nature of the assay: Antibacterial activity against Helicobacter pylori 31A after 48 hrs by serial doubling dilution method. The assay is classed as functional. The procedure, abridged:
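H. pylori strain 31 A (stomach ulcer isolate) in brain-heart infusion broth with 10% fetal bovine serum, grown in test tubes under 10% CO2, 5% O2 and 85% N2 at 37 °C. Serial doubling dilutions made in 10% aqueous DMSO and added as 10% of the medium, with 5% culture inoculum. Incubated 37 °C for 48 h. MIC taken as the lowest concentration with no visible growth.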

A further assay deals with Bacillus subtilis. Briefly: Antibacterial activity against Bacillus subtilis ATCC 6633 at 625 ug/mL after 24 hrs by conventional well agar method. The assay is classed as functional, organism-based.
The test system of a further assay is Pseudomonas aeruginosa. Nature of the assay: Antibacterial activity against Pseudomonas aeruginosa ATCC 9027 at 625 ug/mL after 24 hrs by conventional well agar method. Type of assay: functional, organism-based.

Values after ≈ are worked out from the molar mass of the structure shown. Active and inactive are the calls of the source. No cut-off for these calls is given here.

As to `COc1cc2c(cc1OC)Oc1c(oc3c4c(ccc3c1=O)OC(C)(C)C=C4)CO2`, the result in the assay with Micrococcus luteus, in the assay with Candida albicans, in the assay with Bacteroides fragilis, in the assay on Escherichia coli, in the assay on Bacillus subtilis and in the assay on Pseudomonas aeruginosa was inactive. The MIC in the assay on Helicobacter pylori is 4 µg/mL (≈ 9.79 µM).

`COc1cc2c(cc1OC)[C@]1(O)C(=O)c3ccc4c(c3O[C@@H]1CO2)[C@H](O)[C@@H](O)C(C)(C)O4`: the result in the assay on Micrococcus luteus, in the assay with Candida albicans, in the assay with Bacteroides fragilis, in the assay with Escherichia coli, in the assay on Bacillus subtilis and with Pseudomonas aeruginosa was inactive. The molecule further showed an MIC in the assay with Helicobacter pylori of more than 88 µg/mL.

Take `CC[C@H]1OC(=O)[C@H](C)[C@@H](O[C@H]2C[C@@](C)(OC)[C@@H](O)[C@H](C)O2)[C@H](C)[C@@H](O[C@@H]2O[C@H](C)C[C@H](N(C)C)[C@H]2O)[C@](C)(OC)C[C@@H](C)C(=O)[C@H](C)[C@@H](O)[C@]1(C)O` [CLARITHROMYCIN]: the result in the assay with Micrococcus luteus, in the assay with Candida albicans, in the assay on Bacteroides fragilis, in the assay on Escherichia coli, with Bacillus subtilis and with Pseudomonas aeruginosa was inactive. The same molecule yielded an MIC against Helicobacter pylori of 0.05 µg/mL (≈ 0.0668 µM).

For the molecule `COc1cc2c(cc1OC)[C@@H]1C(=O)c3ccc4c(c3O[C@@H]1CO2)C=CC(C)(C)O4` [DEGUELIN], the result in the assay with Micrococcus luteus, with Candida albicans, in the assay with Bacteroides fragilis, with Escherichia coli, in the assay on Bacillus subtilis and in the assay on Pseudomonas aeruginosa was inactive. Further, 0.6 µg/mL (≈ 1.52 µM) was the least that counted as inhibitory against Helicobacter pylori (MIC).

As to `COc1cc2c(cc1OC)-c1c(oc3c4c(ccc3c1=O)OC(C)(C)C=C4)CO2` [DEHYDRODEGUELIN], the result in the assay on Micrococcus luteus, with Candida albicans, in the assay with Bacteroides fragilis, with Escherichia coli, in the assay with Bacillus subtilis and in the assay on Pseudomonas aeruginosa was inactive. In the assay on Helicobacter pylori, this molecule had an MIC of 4 µg/mL (≈ 10.2 µM).

Take `C=C(C)[C@H]1Cc2c(ccc3c(=O)c4c(oc23)COc2cc(OC)c(OC)cc2-4)O1` [DEHYDROROTENONE]: the result in the assay on Micrococcus luteus, with Candida albicans, in the assay with Bacteroides fragilis, with Escherichia coli, with Bacillus subtilis and in the assay on Pseudomonas aeruginosa was inactive. Inhibition of growth in the assay on Helicobacter pylori (MIC) required 9.8 µg/mL (≈ 25 µM).

Consider `COc1cc2c(cc1OC)[C@@H]1C(=O)c3ccc4c(c3O[C@@H]1CO2)[C@H](O)[C@@H](O)C(C)(C)O4` [DERRISIN], for which the outcome with Micrococcus luteus, in the assay on Candida albicans, in the assay on Bacteroides fragilis, with Escherichia coli, in the assay with Bacillus subtilis and with Pseudomonas aeruginosa was inactive. The MIC against Helicobacter pylori is 85 µg/mL (≈ 198 µM).

As for `COc1cc2c(cc1OC)[C@@H]1C(=O)c3ccc4occc4c3O[C@@H]1CO2` [ELLIPTONE], the result in the assay with Micrococcus luteus, in the assay on Candida albicans, in the assay on Bacteroides fragilis, in the assay on Escherichia coli, in the assay on Bacillus subtilis and in the assay with Pseudomonas aeruginosa was inactive. The same molecule had an MIC with Helicobacter pylori of 3 µg/mL (≈ 8.51 µM).

Take `C=C(C)[C@H]1Cc2c(ccc3c2O[C@@H]2COc4cc(OC)c(OC)cc4[C@]2(O)C3=O)O1` [ROTENOLONE]: the result in the assay on Micrococcus luteus, in the assay on Candida albicans, in the assay on Bacteroides fragilis, in the assay on Escherichia coli, in the assay with Bacillus subtilis and in the assay on Pseudomonas aeruginosa was inactive. Further, the MIC in the assay on Helicobacter pylori is 1.3 µg/mL (≈ 3.17 µM).

As to `C=C(C)[C@H]1Cc2c(ccc3c2O[C@@H]2COc4cc(OC)c(OC)cc4[C@@H]2C3=O)O1` [ROTENONE], the outcome in the assay on Micrococcus luteus, in the assay with Candida albicans, in the assay on Bacteroides fragilis, with Escherichia coli, with Bacillus subtilis and in the assay with Pseudomonas aeruginosa was inactive. Moreover, in the assay with Helicobacter pylori, the MIC stood at 1.3 µg/mL (≈ 3.3 µM).

In the case of `COc1cc2c(cc1OC)[C@]1(O)C(=O)c3ccc4c(c3O[C@@H]1CO2)C=CC(C)(C)O4` [TEPHROSIN], the result in the assay with Micrococcus luteus, in the assay on Candida albicans, with Bacteroides fragilis, in the assay on Escherichia coli, in the assay with Bacillus subtilis and in the assay with Pseudomonas aeruginosa was inactive. This molecule also had an MIC with Helicobacter pylori of 0.3 µg/mL (≈ 0.731 µM).

`COc1cc2c(cc1OC)[C@@H]1C(=O)c3c(O)cc4c(c3O[C@@H]1CO2)C=CC(C)(C)O4` [TOXICAROL]: the result in the assay with Micrococcus luteus, in the assay with Candida albicans, with Bacteroides fragilis, in the assay with Escherichia coli, in the assay with Bacillus subtilis and in the assay with Pseudomonas aeruginosa was inactive. For the same molecule, inhibition of growth with Helicobacter pylori (MIC) required 0.3 µg/mL (≈ 0.731 µM).

For the origin of these results see ChEMBL document CHEMBL1148130, “Derrisin, a new rotenoid from Derris malaccensis plain and anti-Helicobacter pylori activity of its related constituents” (2002).
